Usually IC50 stands for the concentration that inhibits the measured activity by half. Low readings indicate greater potency in that assay, high ones weaker potency in that assay. One may read the Ki as the dissociation constant of the complex between target and ligand, obtained from inhibition or displacement. A lower Ki goes with tighter binding. As usually defined, the inhibition is how much of the control response was suppressed. Higher therefore signals strong suppression.

For the first experiment, the target named is T1, Melanin-concentrating hormone receptor 1 (Homo sapiens, UniProt Q99705). Put plainly: Inhibition of Melanin-concentrating hormone 1 receptor expressed in CHO cells. Format: cell-based.
T1 sequence (Q99705 whole entry): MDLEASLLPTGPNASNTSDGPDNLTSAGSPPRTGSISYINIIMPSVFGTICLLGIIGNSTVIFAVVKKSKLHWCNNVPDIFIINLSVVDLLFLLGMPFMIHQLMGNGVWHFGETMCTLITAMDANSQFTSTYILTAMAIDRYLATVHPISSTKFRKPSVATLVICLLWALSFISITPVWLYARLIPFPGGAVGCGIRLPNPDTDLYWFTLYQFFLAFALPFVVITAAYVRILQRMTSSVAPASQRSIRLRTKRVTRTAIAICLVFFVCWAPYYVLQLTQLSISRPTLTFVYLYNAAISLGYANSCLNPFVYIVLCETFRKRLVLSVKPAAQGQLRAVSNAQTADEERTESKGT
With `O=C1c2cc(OCCC3CCN(Cc4ccc(C5=NCCN5)cc4)CC3)ccc2CCCN1Cc1ccccc1`, the midpoint of inhibition, the IC50, lay at 300 nM.
`CCN1CCN(c2cc(C)c3cc(NC(=O)CCc4ccc(OC)cc4)ccc3n2)CC1` displayed a half-inhibitory concentration (IC50) of 730 nM.
On to `CCN1CCN(c2cc(C)c3cc(NC(=O)C(C)Oc4ccc(Cl)cc4Cl)ccc3n2)CC1` (stereo not given), for which the midpoint of inhibition, the IC50, lay at 230 nM.
Still for that read-out and setting: the value for `O=C(CNC(=O)OCc1ccccc1)NCC(CCCN1CCC(c2ccccc2)CC1)(c1ccccc1)c1ccccc1` was 5 nM; that for `CCN1CCN(c2cc(C)c3cc(NC(=O)CSc4ccncc4)ccc3n2)CC1` was 8200 nM; that for `COc1ccc(CCC(=O)Nc2ccc3nc(N4CCN(C)CC4)cc(C)c3c2)cc1` was 250 nM.
`CCN1CCN(c2cc(C)c3cc(NC(=O)COc4cccc(C)c4)ccc3n2)CC1`: the concentration for half-maximal inhibition (IC50) amounted to 6600 nM.
Same read-out and setting: the result for `CN(C)CC1CCc2cc(NC(=O)c3ccc(-c4ccc(F)cc4)cc3)ccc2C1` (stereo not given) reads 5.5 nM; that for `Cc1cc(N2CCN(C)CC2)nc2ccc(NC(=O)C(C)Oc3ccc(Cl)cc3Cl)cc12` (stereo not given), 790 nM.

Another experiment has as its target T1, Melanin-concentrating hormone receptor 1. The experiment is described as follows: (§1) Binding affinity for Melanin-concentrating hormone 1 receptor expressed in CHO cells. Format: cell-based. Summed up: (§2)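 Scintillation proximity binding: CHO membranes (5 μg) overexpressing MCH-1R with wheat germ agglutinin SPA beads and 0.4 nM 125I-[Phe13,Tyr19]-MCH, 1 h at room temperature. Nonspecific binding was taken with 1 μM MCH. Bound label was scintillation-counted. IC50 came from six-point semilog concentration–response curves.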
Molecule `O=C(CCCN1CCC(O)(c2ccc(Cl)cc2)CC1)c1ccc(Cl)cc1` came in with a Kb of 9 nM.
The same measure, in the same setting: the result for `CCCCN(CCCC)c1ccc(CNC[C@H]2CC[C@H](N(C)C(=O)c3cccc4ccccc34)CC2)cc1` reads 284 nM.

The next experiment has the same target. The experiment is described as §1. The experiment is classed as cell-based. In short, it runs like this:
as §2
`COc1cc(N2CCN(C[C@H]3C[C@@H]3c3ccccc3)CC2)ccc1Br` returned a Ki below 1000 nM.
On the same count and under the same terms, the result for `CC[C@H](NC(=O)c1ccc(CC2CCN(Cc3ccc4c(c3)OCO4)CC2)cc1)c1ccc(C(=O)OC)cc1` reads at most 1500 nM; that for `CC(=O)N[C@@H]1CCN(CCCCN(C(=O)Nc2ccc(F)c(Cl)c2)c2ccc(-c3cccc(C#N)c3)cc2)C1`, below 100 nM.

A further experiment shares this target. Put plainly: Percent inhibition of Melanin-concentrating hormone 1 receptor expressed in CHO cells at 10 uM. The experiment is classed as cell-based. Summed up: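 Same SPA radioligand binding setup: CHO MCH-1R membranes with 0.4 nM 125I-[Phe13,Tyr19]-MCH and WGA beads, 1 h at room temperature, 1 μM MCH for nonspecific binding. Compounds were screened at a single 10 μM concentration, and actives were retested in duplicate at 10 μM. Read-out is percent inhibition of specific binding.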
As for `Cc1cc(N2CCN(C)CC2)nc2ccc(NC(=O)CCC3CCCC3)cc12`, the inhibition was determined as 11.6%.

Source of the values: ChEMBL document CHEMBL1137201, “A virtual screening approach to finding novel and potent antagonists at the melanin-concentrating hormone 1 receptor” (J Med Chem, 2004).
